Results: ChEMBL document CHEMBL3120111, “Bilirubin and related tetrapyrroles inhibit food-borne mutagenesis: a mechanism for antigenotoxic action against a model epoxide” (J Nat Prod, 2013)
Active and inactive are the calls of the source. The calls are words filed in the database; no cut-off is given here.

What was measured:
[1] = tested on: Salmonella typhimurium; experiment: Antimutagenic activity against PhIP-induced Salmonella typhimurium TA98 mutagenesis preincubated at 0.5 umol/plate for 25 mins by Ames test in presence of S9 liver homogenate relative to control; type: functional, organism-based; details: Salmonella enterica subsp. enterica serovar Typhimurium, Liver S9 fraction
Summary of the method: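 IP0.5 is the percent inhibition of PhIP-positive-control revertants (0.1×10^-7 mol/plate PhIP, TA98, with S9) at 0.5 µmol/plate tetrapyrrole. It was derived from dose-response data in the 25 min preincubation plate assay, with 48 h incubation at 37 °C. Three positive-control plates and six solvent-control plates per test.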

[2] = tested on: Salmonella typhimurium; experiment: Antimutagenic activity against PhIP-induced Salmonella typhimurium TA98 mutagenesis preincubated at 0.01 to 10 umol/plate for 25 mins by Ames test in presence of S9 liver homogenate relative to control; type: functional, organism-based; details: Salmonella enterica subsp. enterica serovar Typhimurium, Liver S9 fraction
[3] = tested on: Salmonella typhimurium; experiment: Antimutagenic activity against PhIP-induced Salmonella typhimurium TA98 mutagenesis assessed as reduction in His+ revertants after 48 hrs by microscopy in presence of S9 liver homogenate; type: functional, organism-based; details: Salmonella enterica subsp. enterica serovar Typhimurium, Liver S9 fraction
Summary of the method: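 Ames preincubation in TA98 with rat liver S9 mix (Aroclor 1254-induced, with NADP and glucose-6-phosphate). PhIP was 0.1×10^-7 mol/plate in DMSO; tetrapyrroles were in DMSO at 0.01–2 µmol/plate (bilirubin 0.01–0.75). Preincubation 25 min at 37 °C with shaking, then top agar on minimal glucose plates for 48 h at 37 °C. His+ revertants counted manually after microscopic lawn check. Triplicate plates, repeated independently.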

[4] = tested on: Salmonella typhimurium; experiment: Mutagenic activity in Salmonella typhimurium TA98 mutagenesis preincubated at 0.5 umol/plate for 25 mins by Ames test in presence of S9 liver homogenate relative to aflatoxin B1; type: toxicity, organism-based, Liver S9 fraction; details: salmonella enterica subsp. enterica serovar typhimurium

| SMILES | inhibition [1] [%] | Activity [2] | Activity [3] | Activity [4] [%] |
| --- | --- | --- | --- | --- |
| C=CC1=C(C)c2cc3[nH]c(cc4nc(cc5[nH]c(cc1n2)c(C)c5CCC(=O)O)C(CCC(=O)O)=C4C)c(C)c3C=C | 97 |  |  |  |
| C=CC1=C(C)/C(=C\c2[nH]c(Cc3[nH]c(/C=C4/NC(=O)C(C)=C4C=C)c(C)c3CCC(=O)OC)c(CCC(=O)OC)c2C)NC1=O | 68 |  |  |  |
| CC[C@H]1[C@H](Cc2[nH]c(/C=C3\N=C(C[C@@H]4NC(=O)[C@H](CC)[C@H]4C)C(C)=C3CCC(=O)O)c(CCC(=O)O)c2C)NC(=O)[C@@H]1C | 57 | Active |  |  |
| CCC1=C(C)[C@H](CC2=N/C(=C\c3[nH]c(C[C@@H]4N=C(O)C(C)=C4CC)c(C)c3CCC(=O)O)C(CCC(=O)O)=C2C)N=C1O | 48 | Active |  |  |
| C=CC1=C(C)/C(=C/C2=NC(=C\c3[nH]c(/C=C4/NC(=O)C(C)=C4C=C)c(C)c3CCC(=O)OC)/C(CCC(=O)OC)=C2C)NC1=O | 55 | Active | Active |  |
| C=CC1=C(C)/C(=C/c2[nH]c(Cc3[nH]c(/C=C4\NC(=O)C(C)=C4C=C)c(C)c3CCC(=O)O)c(CCC(=O)O)c2C)NC1=O [BILIRUBIN] | 82 |  |  | 352 |
| C=CC1=C(C)/C(=C/C2=NC(=C\c3[nH]c(/C=C4\NC(=O)C(C)=C4C=C)c(C)c3CCC(=O)O)/C(CCC(=O)O)=C2C)NC1=O [BILIVERDIN] | 78 | Active | Active | 363 |
| C=CC1=C(C)/C(=C/c2[nH]c(Cc3[nH]c(/C=C4\NC(=O)C(C)=C4C=C)c(C)c3CCC(=O)NCCS(=O)(=O)O)c(CCC(=O)NCCS(=O)(=O)O)c2C)NC1=O [BILIRUBIN DITAURATE] | 64 |  |  | 268 |
